The values below come from ChEMBL document CHEMBL1159084, “Synthesis and structure-activity relationship of 1,2,4-triazole-containing diarylpyrazolyl carboxamide as CB1 cannabinoid receptor-ligand” (Bioorg Med Chem, 2010).

Chain of Cannabinoid receptor 1 (P20272 whole entry): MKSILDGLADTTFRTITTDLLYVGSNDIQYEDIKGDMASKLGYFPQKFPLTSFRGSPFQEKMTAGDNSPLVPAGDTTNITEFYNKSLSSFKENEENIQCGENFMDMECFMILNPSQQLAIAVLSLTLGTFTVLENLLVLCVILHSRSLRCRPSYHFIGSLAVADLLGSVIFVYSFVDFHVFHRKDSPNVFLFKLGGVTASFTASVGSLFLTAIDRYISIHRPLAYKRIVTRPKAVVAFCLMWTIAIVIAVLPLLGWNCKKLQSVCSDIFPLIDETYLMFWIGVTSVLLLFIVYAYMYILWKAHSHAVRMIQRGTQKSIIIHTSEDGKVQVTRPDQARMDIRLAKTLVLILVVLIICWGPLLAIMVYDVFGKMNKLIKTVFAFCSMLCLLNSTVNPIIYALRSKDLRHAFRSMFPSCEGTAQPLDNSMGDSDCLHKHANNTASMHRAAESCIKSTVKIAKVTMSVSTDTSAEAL

In the assay the target is Cannabinoid receptor 1 (Rattus norvegicus, UniProt P20272). The assay can be described thus: Displacement of [3H]CP-55940 from CB1 receptor in Sprague-Dawley rat cerebellar membrane. Further details: species or system Cerebellum. The procedure, abridged:
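Membranes came from cerebella of male Sprague Dawley rats (200–300 g), homogenized in TME buffer (50 mM Tris–HCl, 1 mM EDTA, 3 mM MgCl2, pH 7.4) and spun at 48,000g for 30 min at 4 °C. They were incubated 1 h at 30 °C in TME with 0.5% fatty-acid-free BSA, then filtered on PEI-soaked GF/B, washed and counted by scintillation. IC50 values are from single determinations.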
For orientation: Displacement assays read how much labelled ligand stays bound in the presence of the test substance.
Consider `CC1CCCC(C)N1NC(=O)c1nn(-c2ccc(Cl)cc2Cl)c(-c2ccc(Cl)cc2)c1Cn1cncn1` (stereo not given), for which the 50% inhibitory concentration (IC50) (commonly the midpoint of a concentration-inhibition curve) worked out at 11.4 nM.

Consider `O=C(NCc1ccccc1)c1nn(-c2ccc(Cl)cc2Cl)c(-c2ccc(Br)cc2)c1Cn1cncn1`, for which the IC50 was 13 nM. The IC50 values of the last two molecules are within 1.5-fold of each other.

On to `O=C(NC1(c2ccc(Cl)cc2)CC1)c1nn(-c2ccc(Cl)cc2Cl)c(-c2ccc(Br)cc2)c1Cn1cncn1`, for which the IC50 was found to be 2.8 nM. Compared with the last molecule, the IC50 is about 4.6-fold lower.

Take `CCC(C)(C)NC(=O)c1nn(-c2ccccc2Cl)c(-c2ccc(Br)cc2)c1Cn1cncn1`: the IC50 was found to be 8.99 nM.

`CC(C)(C)NC(=O)c1nn(-c2ccccc2Cl)c(-c2ccc(Br)cc2)c1Cn1cncn1` displayed an IC50 of 7.9 nM.

Molecule `CC(NC(=O)c1nn(-c2ccc(Cl)cc2Cl)c(-c2ccc(Br)cc2)c1Cn1cncn1)C(C)(C)C` (stereo not given) returned an IC50 of 4.1 nM. Against the preceding molecule, the IC50 is about 1.9-fold lower.

Turning to `O=C(NN1CCCCC1)c1nn(-c2ccc(Cl)cc2Cl)c(-c2ccc(Cl)cc2)c1Cn1cncn1`, the IC50 stood at 3.83 nM.

In turn, `CCC(C)(C)NC(=O)c1nn(-c2ccc(Cl)cc2Cl)c(-c2ccc(Br)cc2)c1Cn1cncn1` yielded an IC50 of 3.67 nM.

As for `CC(NC(=O)c1nn(-c2ccc(Cl)cc2Cl)c(-c2ccc(Cl)cc2)c1Cn1cncn1)c1ccc(Br)cc1` (stereo not given), the IC50 was found to be 2.6 nM.

`O=C(NNC(=O)C1(C(F)(F)F)CC1)c1nn(-c2ccc(Cl)cc2Cl)c(-c2ccc(Cl)cc2)c1Cn1cncn1`: the IC50 came out at 126 nM.

For the molecule `CCC(C)(C)NC(=O)c1nn(-c2ccccc2Cl)c(-c2ccc(Cl)cc2)c1Cn1cncn1`, the IC50 is 11.9 nM.

In the case of `CC(NC(=O)c1nn(-c2ccccc2Cl)c(-c2ccc(Cl)cc2)c1Cn1cncn1)C(C)(C)C` (stereo not given), the IC50 is 6.22 nM.

For `CCN1CCN(C(=O)c2nn(-c3ccccc3Cl)c(-c3ccc(Br)cc3)c2Cn2cncn2)CC1`, the IC50 came out at 303 nM.

Take `O=C(c1nn(-c2ccccc2Cl)c(-c2ccc(Br)cc2)c1Cn1cncn1)N1CCN(c2ncccn2)CC1`: the IC50 turned out to be 22.3 nM.

For `O=C(c1nn(-c2ccccc2Cl)c(-c2ccc(Br)cc2)c1Cn1cncn1)N1CCN(c2ccccc2)CC1`, the IC50 amounted to 8.01 nM.

With `CN1CCN(C(=O)c2nn(-c3ccccc3Cl)c(-c3ccc(Br)cc3)c2Cn2cncn2)CC1`, the IC50 came to 901 nM.

For `C[C@H]1CC[C@H](NC(=O)c2nn(-c3ccc(Cl)cc3Cl)c(-c3ccc(Cl)cc3)c2Cn2cncn2)CC1`, the IC50 was found to be 14.2 nM.

In the case of `O=C(NC1CCCCCC1)c1nn(-c2ccc(Cl)cc2Cl)c(-c2ccc(Br)cc2)c1Cn1cncn1`, the IC50 was determined as 8.49 nM. Against the preceding molecule, the IC50 is about 1.7-fold lower.

Molecule `Cc1cccc(N2CCN(C(=O)c3nn(-c4ccc(Cl)cc4Cl)c(-c4ccc(Br)cc4)c3Cn3cncn3)CC2)c1C` displayed an IC50 of 3.8 nM.

For the molecule `O=C(NC1CCCCC1)c1nn(-c2ccc(Cl)cc2Cl)c(-c2ccc(Br)cc2)c1Cn1cncn1`, the IC50 was found to be 4.38 nM.

In turn, `C[C@H]1CCCC[C@@H]1NC(=O)c1nn(-c2ccc(Cl)cc2Cl)c(-c2ccc(Cl)cc2)c1Cn1cncn1` yielded an IC50 of 12.9 nM.

The molecule `C[C@@H]1CCCC[C@@H]1NC(=O)c1nn(-c2ccc(Cl)cc2Cl)c(-c2ccc(Cl)cc2)c1Cn1cncn1` (single isomer, unassigned) had an IC50 of 18.3 nM. This IC50 and that of the molecule before are within 1.5-fold of each other.

As to `O=C(NC1(C(F)(F)F)CCC1)c1nn(-c2ccccc2Cl)c(-c2ccc(Br)cc2)c1Cn1cncn1`, the IC50 stood at 7.48 nM.

As for `O=C(NNC(=O)C1CCCCC1)c1nn(-c2ccc(Cl)cc2Cl)c(-c2ccc(Cl)cc2)c1Cn1cncn1`, the IC50 stood at 189 nM.

For `O=C(NC1(c2ccccc2)CC1)c1nn(-c2ccc(Cl)cc2Cl)c(-c2ccc(Br)cc2)c1Cn1cncn1`, the IC50 amounted to 7.86 nM. This IC50 is about 24-fold lower than that of the molecule before.

Turning to `O=C(NC1CCCCC1)c1nn(-c2ccccc2Cl)c(-c2ccc(Cl)cc2)c1Cn1cncn1`, the IC50 is 6.6 nM.

For the molecule `O=C(c1nn(-c2ccccc2Cl)c(-c2ccc(Cl)cc2)c1Cn1cncn1)N1CCN(c2cccc(Cl)c2)CC1`, the IC50 stood at 4.08 nM.

In turn, `O=C(NN1CCCCCC1)c1nn(-c2ccc(Cl)cc2Cl)c(-c2ccc(Br)cc2)c1Cn1cncn1` returned an IC50 of 8.23 nM.

Turning to `CCN1CCN(C(=O)c2nn(-c3ccc(Cl)cc3Cl)c(-c3ccc(Br)cc3)c2Cn2cncn2)CC1`, the IC50 amounted to 285 nM.

Molecule `O=C(N[C@H]1CCCC[C@@H]1O)c1nn(-c2ccc(Cl)cc2Cl)c(-c2ccc(Cl)cc2)c1Cn1cncn1` showed an IC50 of 60.7 nM. This IC50 is about 4.7-fold lower than that of the molecule before.
